Experimental data as given in paper PMC3947313 (Journal of neurochemistry, 2013).

Key:
Format in all cases: biochemical
ERK2-pT202pY204 = assay: Enzyme-coupled; details: for decrease of kcat/Km (activity) toward phospho-ERK protein: STEP variant compared to wild-type STEP, pH 7.0, 25°C; for effect of mutation on activity toward phospho-ERK protein (in words): compared to the respective wild-type phosphatase
Outline: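 Phospho-ERK2 protein was prepared using ERK2 and MEK1 expression plasmids. Initial rates were fitted to Michaelis-Menten for Km and kcat. At substrate << Km, kcat/Km came from first-order progress-curve fitting. Values are mean ± standard error.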

[1] = test system: ERK pT202pY204 phospho-peptide; details: for decrease of activity toward phospho-ERK peptide: STEP mutant compared to wild-type STEP, 37°C, pH 6.0
Outline: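 Synthetic, HPLC-purified Tyr(P)-containing peptides were dephosphorylated at 37°C in 50 mM succinic buffer (pH 6.0), 1 mM EDTA and 2 mM DTT, ionic strength 0.15 M (NaCl). Released phosphate was measured with BIOMOL Green at 620 nm. Hydrolysis was also followed continuously by tyrosine fluorescence (excitation 280 nm, emission 305 nm). Michaelis-Menten fits gave kinetic parameters (mean ± standard error).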

[2] = Activity of STEP variants toward pNPP; details: compared to wild-type STEP; 37°C, pH 6.0
Outline: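 Phosphatase variants hydrolysed pNPP at 37°C in 50 mM succinic buffer (pH 6.0) with 1 mM EDTA, 2 mM DTT and ionic strength adjusted to 0.15 M with NaCl. Reactions were stopped with 1 M NaOH and read at 405 nm. Kinetic parameters came from Michaelis-Menten fits, reported as mean ± standard error.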

B1: S245E: S245E STEP phosphorylation mimic mutation (protein, UniProt P54829 1-565, looked up, variant S245E)
Tyrosine-protein phosphatase …: MNYEGARSERENHAADDSEGGALDMCCSERLPGLPQPIVMEALDEAEGLQDSQREMPPPPPPSPPSDPAQKPPPRGAGSHSLTVRSSLCLFAASQFLLACGVLWFSGYGHIWSQNATNLVSSLLTLLKQLEPTAWLDSGTWGVPSLLLVFLSVGLVLVTTLVWHLLRTPPEPPTPLPPEDRRQSVSRQPSFTYSEWMEEKIEDDFLDLDPVPETPVFDCVMDIKPEADPTSLTVKSMGLQERRGENVSLTLDMCTPGCNEEGFGYLMSPREESAREYLLSASRVLQAEELHEKALDPFLLQAEFFEIPMNFVDPKEYDIPGLVRKNRYKTILPNPHSRVCLTSPDPDDPLSSYINANYIRGYGGEEKVYIATQGPIVSTVADFWRMVWQEHTPIIVMITNIEEMNEKCTEYWPEEQVAYDGVEITVQKVIHTEDYRLRLISLKSGTEERGLKHYWFTSWPDQKTPDRAPPLLHLVREVEEAAQQEGPHCAPIIVHCSAGIGRTGCFIATSICCQQLRQEGVVDILKTTCQLRQDRGGMIQTCEQYQFVHHVMSLYEKQLSHQSPE
ERK2-pT202pY204
  decrease of kcat/Km (activity) toward phospho-ERK protein: 50 fold
[1]; compared to wild-type STEP
  effect of mutation on activity toward phospho-ERK peptide (in words): did not affect
[2]
  effect of mutation on activity toward pNPP (in words): did not affect

B2: K329A: STEP pY-binding loop mutant K329A (protein, UniProt P54829 1-565, looked up, variant K329A)
Tyrosine-protein phosphatase …: MNYEGARSERENHAADDSEGGALDMCCSERLPGLPQPIVMEALDEAEGLQDSQREMPPPPPPSPPSDPAQKPPPRGAGSHSLTVRSSLCLFAASQFLLACGVLWFSGYGHIWSQNATNLVSSLLTLLKQLEPTAWLDSGTWGVPSLLLVFLSVGLVLVTTLVWHLLRTPPEPPTPLPPEDRRQSVSRQPSFTYSEWMEEKIEDDFLDLDPVPETPVFDCVMDIKPEADPTSLTVKSMGLQERRGSNVSLTLDMCTPGCNEEGFGYLMSPREESAREYLLSASRVLQAEELHEKALDPFLLQAEFFEIPMNFVDPKEYDIPGLVRKNRYATILPNPHSRVCLTSPDPDDPLSSYINANYIRGYGGEEKVYIATQGPIVSTVADFWRMVWQEHTPIIVMITNIEEMNEKCTEYWPEEQVAYDGVEITVQKVIHTEDYRLRLISLKSGTEERGLKHYWFTSWPDQKTPDRAPPLLHLVREVEEAAQQEGPHCAPIIVHCSAGIGRTGCFIATSICCQQLRQEGVVDILKTTCQLRQDRGGMIQTCEQYQFVHHVMSLYEKQLSHQSPE
ERK2-pT202pY204
  effect of mutation on activity toward phospho-ERK protein (in words): did not affect
[1]; compared to wild-type STEP
  effect of mutation on activity toward phospho-ERK peptide (in words): weakly
[2]
  effect of mutation on activity toward pNPP (in words): weakly

B3: T330A: STEP pY-binding loop mutant T330A (protein, UniProt P54829 1-565, looked up, variant T330A)
Tyrosine-protein phosphatase …: MNYEGARSERENHAADDSEGGALDMCCSERLPGLPQPIVMEALDEAEGLQDSQREMPPPPPPSPPSDPAQKPPPRGAGSHSLTVRSSLCLFAASQFLLACGVLWFSGYGHIWSQNATNLVSSLLTLLKQLEPTAWLDSGTWGVPSLLLVFLSVGLVLVTTLVWHLLRTPPEPPTPLPPEDRRQSVSRQPSFTYSEWMEEKIEDDFLDLDPVPETPVFDCVMDIKPEADPTSLTVKSMGLQERRGSNVSLTLDMCTPGCNEEGFGYLMSPREESAREYLLSASRVLQAEELHEKALDPFLLQAEFFEIPMNFVDPKEYDIPGLVRKNRYKAILPNPHSRVCLTSPDPDDPLSSYINANYIRGYGGEEKVYIATQGPIVSTVADFWRMVWQEHTPIIVMITNIEEMNEKCTEYWPEEQVAYDGVEITVQKVIHTEDYRLRLISLKSGTEERGLKHYWFTSWPDQKTPDRAPPLLHLVREVEEAAQQEGPHCAPIIVHCSAGIGRTGCFIATSICCQQLRQEGVVDILKTTCQLRQDRGGMIQTCEQYQFVHHVMSLYEKQLSHQSPE
[1]; compared to wild-type STEP
  effect of mutation on activity toward phospho-ERK peptide (in words): did not affect
[2]
  effect of mutation on activity toward pNPP (in words): did not affect

B4: Q462F: STEP WPD-loop mutant Q462F (protein, UniProt P54829 1-565, looked up, variant Q462F)
Tyrosine-protein phosphatase …: MNYEGARSERENHAADDSEGGALDMCCSERLPGLPQPIVMEALDEAEGLQDSQREMPPPPPPSPPSDPAQKPPPRGAGSHSLTVRSSLCLFAASQFLLACGVLWFSGYGHIWSQNATNLVSSLLTLLKQLEPTAWLDSGTWGVPSLLLVFLSVGLVLVTTLVWHLLRTPPEPPTPLPPEDRRQSVSRQPSFTYSEWMEEKIEDDFLDLDPVPETPVFDCVMDIKPEADPTSLTVKSMGLQERRGSNVSLTLDMCTPGCNEEGFGYLMSPREESAREYLLSASRVLQAEELHEKALDPFLLQAEFFEIPMNFVDPKEYDIPGLVRKNRYKTILPNPHSRVCLTSPDPDDPLSSYINANYIRGYGGEEKVYIATQGPIVSTVADFWRMVWQEHTPIIVMITNIEEMNEKCTEYWPEEQVAYDGVEITVQKVIHTEDYRLRLISLKSGTEERGLKHYWFTSWPDFKTPDRAPPLLHLVREVEEAAQQEGPHCAPIIVHCSAGIGRTGCFIATSICCQQLRQEGVVDILKTTCQLRQDRGGMIQTCEQYQFVHHVMSLYEKQLSHQSPE
ERK2-pT202pY204
  effect of mutation on activity toward phospho-ERK protein (in words): increase
[1]; compared to wild-type STEP
  effect of mutation on Km for the phospho-ERK-peptide (in words): significantly lower

B5: K463Q: STEP WPD-loop mutant K463Q (protein, UniProt P54829 1-565, looked up, variant K463Q)
Tyrosine-protein phosphatase …: MNYEGARSERENHAADDSEGGALDMCCSERLPGLPQPIVMEALDEAEGLQDSQREMPPPPPPSPPSDPAQKPPPRGAGSHSLTVRSSLCLFAASQFLLACGVLWFSGYGHIWSQNATNLVSSLLTLLKQLEPTAWLDSGTWGVPSLLLVFLSVGLVLVTTLVWHLLRTPPEPPTPLPPEDRRQSVSRQPSFTYSEWMEEKIEDDFLDLDPVPETPVFDCVMDIKPEADPTSLTVKSMGLQERRGSNVSLTLDMCTPGCNEEGFGYLMSPREESAREYLLSASRVLQAEELHEKALDPFLLQAEFFEIPMNFVDPKEYDIPGLVRKNRYKTILPNPHSRVCLTSPDPDDPLSSYINANYIRGYGGEEKVYIATQGPIVSTVADFWRMVWQEHTPIIVMITNIEEMNEKCTEYWPEEQVAYDGVEITVQKVIHTEDYRLRLISLKSGTEERGLKHYWFTSWPDQQTPDRAPPLLHLVREVEEAAQQEGPHCAPIIVHCSAGIGRTGCFIATSICCQQLRQEGVVDILKTTCQLRQDRGGMIQTCEQYQFVHHVMSLYEKQLSHQSPE
ERK2-pT202pY204
  decrease of kcat/Km (activity) toward phospho-ERK protein: more than 4 fold
[1]
  decrease of activity toward phospho-ERK peptide: more than 4 fold

B6: F311A: STEP second-site loop mutant F311A (protein, UniProt P54829 1-565, looked up, variant F311A)
Tyrosine-protein phosphatase …: MNYEGARSERENHAADDSEGGALDMCCSERLPGLPQPIVMEALDEAEGLQDSQREMPPPPPPSPPSDPAQKPPPRGAGSHSLTVRSSLCLFAASQFLLACGVLWFSGYGHIWSQNATNLVSSLLTLLKQLEPTAWLDSGTWGVPSLLLVFLSVGLVLVTTLVWHLLRTPPEPPTPLPPEDRRQSVSRQPSFTYSEWMEEKIEDDFLDLDPVPETPVFDCVMDIKPEADPTSLTVKSMGLQERRGSNVSLTLDMCTPGCNEEGFGYLMSPREESAREYLLSASRVLQAEELHEKALDPFLLQAEFFEIPMNAVDPKEYDIPGLVRKNRYKTILPNPHSRVCLTSPDPDDPLSSYINANYIRGYGGEEKVYIATQGPIVSTVADFWRMVWQEHTPIIVMITNIEEMNEKCTEYWPEEQVAYDGVEITVQKVIHTEDYRLRLISLKSGTEERGLKHYWFTSWPDQKTPDRAPPLLHLVREVEEAAQQEGPHCAPIIVHCSAGIGRTGCFIATSICCQQLRQEGVVDILKTTCQLRQDRGGMIQTCEQYQFVHHVMSLYEKQLSHQSPE
ERK2-pT202pY204
  decrease of kcat/Km (activity) toward phospho-ERK protein: 2 fold
[1]
  decrease of activity toward phospho-ERK peptide: 2 fold
[2]
  effect of mutation on activity toward pNPP (in words): did not affect
